Data reported in ChEMBL document CHEMBL4024760, “Specific Inhibition of Bacterial β-Glucuronidase by Pyrazolo[4,3-c]quinoline Derivatives via a pH-Dependent Manner To Suppress Chemotherapy-Induced Intestinal Toxicity” (J Med Chem, 2017).
Calls of active or inactive are those of the source. No cut-off for these calls is given here.

What was measured:
[1] = system: Escherichia coli; test: Inhibition of N-terminal His-tagged Escherichia coli beta-glucuronidase expressed in Escherichia coli BL21 (DE3) assessed as residual activity using pNPG as substrate at 10 uM preincubated for 30 mins followed by substrate addition measured after 1 hr relative to control
Outline: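 Purified E. coli βG (20 ng) preincubated with 10 μM compound for 30 min at 37 °C in PBS pH 7.5 with 10% DMSO and 0.05% BSA. pNPG (20 mM stock) then added for 1 h, quenched with 2 N NaOH, and read at OD405. Result given as % activity versus a 10% DMSO control; n = 3.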

[2] = molecular target: T1, beta-glucuronidase (Homo sapiens, UniProt P08236); test: Inhibition of N-terminal His-tagged human beta-glucuronidase expressed in Escherichia coli BL21 (DE3) assessed as residual activity using pNPG as substrate at 10 uM preincubated for 30 mins followed by substrate addition measured after 1 hr relative to control; conditions: probe pNPG, read-out: Activity
T1 sequence (P08236 whole entry): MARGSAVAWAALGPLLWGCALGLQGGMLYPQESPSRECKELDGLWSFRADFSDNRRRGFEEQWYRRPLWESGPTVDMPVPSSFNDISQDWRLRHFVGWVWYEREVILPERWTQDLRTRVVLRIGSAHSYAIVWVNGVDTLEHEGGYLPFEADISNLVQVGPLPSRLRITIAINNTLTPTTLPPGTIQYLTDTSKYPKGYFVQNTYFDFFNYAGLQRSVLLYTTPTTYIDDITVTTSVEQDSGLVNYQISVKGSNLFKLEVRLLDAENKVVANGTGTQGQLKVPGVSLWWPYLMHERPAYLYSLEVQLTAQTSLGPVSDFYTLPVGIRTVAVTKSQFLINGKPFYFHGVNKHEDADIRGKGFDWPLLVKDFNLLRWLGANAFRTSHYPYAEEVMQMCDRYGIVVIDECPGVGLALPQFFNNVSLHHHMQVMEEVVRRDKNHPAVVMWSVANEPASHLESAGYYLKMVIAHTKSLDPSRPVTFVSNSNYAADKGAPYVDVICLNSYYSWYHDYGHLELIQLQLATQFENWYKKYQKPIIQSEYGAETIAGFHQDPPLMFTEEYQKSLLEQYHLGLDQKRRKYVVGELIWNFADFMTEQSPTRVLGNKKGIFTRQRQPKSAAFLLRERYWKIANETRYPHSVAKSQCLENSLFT

[3] = Inhibition of N-terminal His-tagged Escherichia coli beta-glucuronidase expressed in Escherichia coli BL21 (DE3) using pNPG as substrate preincubated for 30 mins followed by substrate addition measured after 1 hr
Outline: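 Purified E. coli βG (20 ng) preincubated 30 min at 37 °C with compound (0.64–10 000 nM) in PBS pH 7.5 containing 10% DMSO and 0.05% BSA. pNPG (20 mM stock) then added for 1 h, quenched with 2 N NaOH, and pNP read at 405 nm. IC50 derived from a four-parameter curve fit; SD of n = 3.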

[4] = system: Escherichia coli BL21(DE3); test: Inhibition of beta-glucuronidase in Escherichia coli BL21 (DE3) using pNPG as substrate at 50 uM preincubated for 30 mins followed by substrate addition measured after 1 hr relative to control
Outline: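 BL21(DE3) E. coli grown overnight and diluted to OD600 0.1 in LB. Cells treated with compound (50, 10 or 2 μM) for 30 min at 37 °C, then pNPG (40 mM stock) added for 1 h. Cells pelleted at 6000g; supernatant quenched with NaOH and read at OD405. Activity given as % of a 1% DMSO control.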

[5] = system: Escherichia coli; test: Toxicity against Escherichia coli BL21(DE3) assessed as effect on cell growth at 100 uM after 6 hrs
Outline: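 BL21(DE3) E. coli (diluted to OD600 0.1 in LB after overnight growth) incubated with compound at a final 100 μM, shaking at 37 °C for 6 h. Growth measured by OD600; viability given as % of the untreated control.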

[6] = system: Escherichia coli; test: Inhibition of intestinal Escherichia coli beta-glucuronidase in Balb/cJ mouse using FDGIcU as substrate at 3 mg/kg, po for 5 days measured on day 5 post last dose 120 mins after probe administration; format: organism-based
Outline: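 BALB/cJ mice were gavaged with inhibitor at 3 mg/kg/day or DDW (200 μL) for 5 days. FDGlcU probe (500 μg/100 μL) given orally 30 min after the fifth dose. Intestinal fluorescein imaged in vivo 120 min after the probe (ex 490/em 525 nm) and quantified as average radiance; n = 6; two-tailed t test.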

[7] = system: Escherichia coli; test: Inhibition of Escherichia coli beta-glucuronidase in Balb/cJ mouse feces using pNPG as substrate at 3 mg/kg, po for 5 days measured on day 5 post last dose after 1 hr; format: organism-based
Outline: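 Mice gavaged with inhibitor at 3 mg/kg/day or DDW for 5 days. Fresh feces homogenized 1:9 w/v in assay buffer, mixed with assay buffer and 20 mM pNPG (stock), incubated 37 °C for 1 h, centrifuged, quenched with 2 N NaOH, and pNP read at OD405; n = 6; two-tailed t test.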

[8] = system: Mus musculus; test: Protection against CPT-11 induced intestinal toxicity in Balb/cJ mouse assessed as reduction in intestinal tissue damage at 3 mg/kg/day, po starting from 2 days before 50 mg/kg/day, ip CPT-11 administration for 10 consecutive days by hematoxylin and eosin staining based method; format: functional, organism-based
Outline: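 Inhibitor given orally to BALB/cJ mice at 3 mg/kg/day in DDW (200 μL/day for controls), starting 2 days before CPT-11. CPT-11 50 mg/kg or saline given ip for 10 consecutive days. Jejunum, ileum and colon sections then H&E-stained and examined for villus and crypt destruction; 3–5 mice per group.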

[9] = system: Mus musculus; test: Protection against CPT-11 induced intestinal toxicity in Balb/cJ mouse transplanted with mouse CT26 cells assessed as reduction in diarrhea level at 3 mg/kg/day administered via oral gavage for 18 days starting from 2 days before 50 mg/kg/day, ip CPT-11 dosing from day 2 measured every other day up to 18 days; format: functional; design: scale not given: the % may be the effect or the level left
Outline: (§1)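 CT26 tumour-bearing BALB/c mice (cells inoculated day −8). Inhibitor given orally at 3 mg/kg/day in DDW (dosing solution 0.3 mg/mL) from day −2 onward. Daily ip CPT-11 50 mg/kg or saline from day 0. Tumour growth, body weight and diarrhea score (0 solid to 3 watery with severe perianal staining) recorded every other day; severity distribution on day 18. n = 6 mice/group; two-way ANOVA.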

[10] = system: CT26; test: Effect on CPT-11 induced antitumor activity against mouse CT26 cells transplanted in Balb/cJ mouse assessed as reduction in tumor volume at 3 mg/kg/day administered via oral gavage for 18 days starting from 2 days before 50 mg/kg/day, ip CPT-11 dosing from day 2 measured every other day up to 18 days; format: functional, organism-based; outline: as §1
[11] = system: Mus musculus; test: Effect on systemic metabolism of CPT-11 in mouse CT26 cells transplanted Balb/cJ mouse assessed as effect on CPT-11-induced weight loss at 3 mg/kg/day administered via oral gavage for 18 days starting from 2 days before 50 mg/kg/day, ip CPT-11 dosing from day 2 measured every other day up to 18 days; format: functional, organism-based; outline: as §1
[12] = system: Escherichia coli; test: Inhibition of N-terminal His-tagged Escherichia coli beta-glucuronidase expressed in Escherichia coli BL21 (DE3) using pNPG as substrate at 10 uM at pH 6.5
Outline: (§2)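 Purified E. coli βG assay at 10 μM compound, with PBS replaced by Na2HPO4 (0.2 M)/citric acid (0.1 M) buffer mixtures at each pH. Enzyme preincubated with compound 30 min at 37 °C, then pNPG added for 1 h; NaOH-quenched pNP read at 405 nm. Activity given relative to a 10% DMSO control at the same pH; n = 3.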

[13] = system: Escherichia coli; test: Inhibition of N-terminal His-tagged Escherichia coli beta-glucuronidase expressed in Escherichia coli BL21 (DE3) using pNPG as substrate at 10 uM at pH 6.0; outline: as §2
[14] = system: Escherichia coli; test: Inhibition of N-terminal His-tagged Escherichia coli beta-glucuronidase expressed in Escherichia coli BL21 (DE3) using pNPG as substrate at 10 uM at pH 5.5; outline: as §2
[15] = system: Escherichia coli; test: Inhibition of N-terminal His-tagged Escherichia coli beta-glucuronidase expressed in Escherichia coli BL21 (DE3) using pNPG as substrate at 10 uM at pH 7.5; outline: as §2

`Nc1n[nH]c2c1c(Nc1ccc(F)cc1)nc1ccccc12` showed an Activity [1] of 5.59%, an activity at 1 h, 10 µM [2] of 101% and an IC50 [3] of 0.137 µM. For the same compound, the inhibition [4] was > 80%, the Activity [5] was “Non-Toxic” and the inhibition [6] was 75%. The inhibition [7] was “Active”, the Activity [8] was “Active” and the Activity [9] was 50%. The Activity [10] was “inactive”, the Activity [11] was “inactive” and the inhibition [12] was 90%. For the same compound, the inhibition [13] was 80%, the inhibition [14] was 50% and the inhibition [15] was 90%.
`Cc1ccc(Nc2nc3ccccc3c3[nH]nc(N)c23)cc1` showed an Activity [1] of 4.78%, an activity at 1 h, 10 µM [2] of 100% and an IC50 [3] of 0.0373 µM. For the same compound, the inhibition [4] was > 80%, the Activity [5] was “Non-Toxic” and the inhibition [6] was 40%. For the same compound, the inhibition [7] was “Active”.
